Data published in article PMC7313255 (Biology of Reproduction, 2020).
“And” between values parts separate entries of the source, which are not always exact repeats. Equal values may be shown once. Where a name gives a salt, the structure may show the parent alone. Read-outs that look alike come from different tables or passages of the source. Blank lines part the entries; values can stand above or below the molecule they belong to. Positions of bridges follow the written chain, without caps; N, C: chain ends. Non-standard residues stand in square brackets, D forms with d. Residues, ends and D or L forms follow the SMILES beside them. Orn = NCCC[C@H](N)C(=O)O; Mpa = O=C(O)CCS

Legend:
[1] = cited from earlier work
[2] = assay type: in vitro ADME, human
Summary of the method: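 Term placentas (39–41 weeks, no chorioamnionitis) perfused ex vivo as double-sided open cotyledon at 36.5 °C; fetal flow 2 mL/min, maternal 10 mL/min. Test compound 1.2 µM (1 µg/mL) in perfusate with antipyrine 531 µM co-infused. Fetal venous samples at 1–120 min; Evans blue integrity check. LC-MS/MS for test compound, spectrophotometry for antipyrine; trapezoidal AUC ratio; mean ± SD.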

[3] = biological target: cloned human V1AR; conditions: read-out: Ki (affinity), cloned human V1AR; two literature values; cited from earlier work
[4] = sheep, epitheliochoral placenta; cited from earlier work
[5] = up to 2.5 mg barusiban/kg body weight/day from day 85 of gestation until delivery; cited from earlier work
[6] = tested on: vasopressin-induced contractions of isolated term-pregnant human myometrium; conditions: cited from earlier work
[7] = tested on: oxytocin-induced uterine contractions; conditions: cited from earlier work
[8] = Placental transfer in rabbits; assay type: in vivo, New Zealand white rabbits; conditions: rabbit
Summary of the method: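 Pregnant rabbits (5–6 months, 3.0–4.4 kg) given the radiolabelled test compound by ear-vein bolus daily on gestation days 24–30: mean 3.01 mg/kg, 522 kBq/kg, in 0.9% saline. Three dams per time point killed by barbiturate at 10 min, 1, 3 and 10 h after dosing. Maternal ear-artery blood taken; from one fetus per sex, cardiac blood and tissues taken. Liquid scintillation counting; levels expressed as % of maternal peak.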

[9] = Placental transfer in cynomolgus monkeys; assay type: in vivo, cynomolgus monkeys (Macaca fascicularis); conditions: cynomolgus monkey
Summary of the method: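 Three pregnant monkeys, gestation day 150 ± 1. Test compound infused intravenously (saphenous vein) over 2 h to 300 µg/kg in 5 mL/kg, from a 10 mg/mL stock in 0.04 M acetate pH 4.3 diluted in saline. Maternal brachial plasma taken pre-dose, 1 and 2 h. Umbilical venous plasma and amniotic fluid taken at C-section under ketamine/xylazine. Plasma measured by RIA, amniotic fluid by LC-MS/MS; paired t-test.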

[10] = quantitative whole-body autoradiography; assay type: in vivo; conditions: rat; all sampling times; limit of quantitation 40 pmoles/g; unpublished data
[11] = quantitative whole-body autoradiography; assay type: in vivo; conditions: marmoset; normally below the limit of quantification; unpublished data
[12] = cited from earlier work; remark: listed apart in the source

SMILES: O=S(=O)([O-])[O-].[Mg+2] [MgSO4]
- placental transfer ([1]; in humans): up to 100%

- transfer of antipyrine relative to barusiban ([2]; human placental single cotyledon, comparator): approximately three times greater
SMILES: Cc1cc(=O)n(-c2ccccc2)n1C [antipyrine, reference compound]

SMILES: CCOc1ccc(C[C@H]2NC(=O)CCSSC[C@@H](C(=O)N3CCC[C@H]3C(=O)N[C@@H](CCCN)C(=O)NCC(N)=O)NC(=O)[C@H](CC(N)=O)NC(=O)[C@H]([C@@H](C)O)NC(=O)[C@H]([C@@H](C)CC)NC2=O)cc1 [atosiban] ([Mpa][dY](Et)ITNCP[Orn]G-NH2; disulfide 1-6 (inferred); C-terminus assumed)
- Ki [3]: 3.5 nM and 4.7 nM
- placental transfer ([1]; in vivo, pregnant women at term): 12%
- placental transfer [4]: could not be detected

- barusiban level in other fetal tissues as % of the maternal blood ([8]; 10 min post-dose, or less than LLOQ): < 1%
- barusiban in most fetal tissue samples as % of the maternal peak blood level ([8]; 1 h post-dose, or less than LLOQ): less than 1%
- fetal blood barusiban as % of that after 10 min ([8]; 1 h post-dose): 79.3%
- fetal blood barusiban as % of the peak maternal level ([8]; 1 h post-dose): 4.2%
- fetal plasma barusiban as % of the peak maternal level ([8]; 1 h post-dose): 5.0%
- maternal blood barusiban as % of the maximum level ([8]; 1 h post-dose): 32.8%
- maternal plasma barusiban as % of the maximum level ([8]; 1 h post-dose): 35.2%
- maternal blood barusiban as % of its maximum level ([8]; 3 h post-dose): 6.1%
- maternal plasma barusiban as % of its maximum level ([8]; 3 h post-dose): 7.9%
- fetal adrenal barusiban as % of the maximal maternal blood level ([8]; 10 h post-dose, one adrenal): 12.0%
- barusiban in all other fetal tissues as % of peak maternal blood level ([8]; 10 h post-dose, or less than LLOQ): less than 1%
- amniotic fluid barusiban as % of the maximal maternal blood level ([8]; 10 h post-dose): 5.7%
- fetal blood barusiban as % of initial maternal level ([8]; 10 h post-dose): less than 2%
- fetal plasma barusiban as % of initial maternal level ([8]; 10 h post-dose): less than 3%
- maternal blood barusiban as % of the first determination ([8]; 10 h post-dose): less than 1%
- maternal plasma barusiban as % of the first determination ([8]; 10 h post-dose): less than 2%
- increase of maternal plasma barusiban from 1 h to 2 h ([9]; individual values of two animals): 40.4% and 54.6%
- mean amniotic barusiban at C-section as % of the maternal plasma after 2 h ([9]; iv infusion 2 h to 300 μg/kg, n = 3): 1.9%
- decrease of maternal plasma barusiban from 1 h to 2 h ([9]; third animal): 5.0%
- AUC ratio of barusiban to antipyrine ([2]; ex vivo perfused human cotyledon, mean of ratios ± SD, n = 13, SD): 36 ± 11%
- barusiban in the fetuses (QWBA) [10]: < 40 pmol/g
- radioactivity in fetal brain (QWBA) [11]: < 12 pmoles/g tissue
SMILES: CC[C@@H](C)[C@@H]1NC(=O)[C@H]([C@@H](C)CC)NC(=O)[C@@H](Cc2c[nH]c3ccccc23)NC(=O)CCSCC[C@@H](C(=O)N(C)[C@H](CO)CCCN)NC(=O)[C@H](CC(N)=O)NC1=O [barusiban]
- effects in the mother or offspring [5]: no barusiban-related effects
- effect on vasopressin-induced contractions [6]: practically no effect
- reduction of induced uterine contractions compared with fenoterol ([7]; cynomolgus monkey): more effective than fenoterol
- reduction of oxytocin-induced uterine contractions compared with atosiban ([7]; pregnant cynomolgus monkey, action also longer lasting): more potent
- effect over the placebo group (women who did not deliver within 48 h) ([12]; Phase II clinical trial): did not demonstrate a statistically significant effect
- fetal and neonatal adverse events with maternal barusiban ([12]; clinical study, did not differ from placebo): very low level of fetal and neonatal adverse events

SMILES: CC(NCCc1ccc(O)cc1)C(O)c1ccc(O)cc1 (centres unmarked) [ritodrine hydrochloride]
- placental transfer ([1]; in humans, long-term treatment): 70%
- placental transfer ([1]; in humans, short-term treatment): 26%
